For orientation: IC50 means the midpoint of a concentration-inhibition curve.

Each structure is given as a SMILES string. Calls of active or inactive are those of the source. No cut-off for these calls is given here.

The nature of data set [1]: Selectivity index, ratio of LD50 for cytotoxicity against human HepG2 cells to LD50 for antiplasmodial activity against Plasmodium falciparum 3D7 sorbitol-treated ring stage. The class given is toxicity, cell-based. The following applies: read-out: Selectivity Index.
Data set [2] has as its system Plasmodium falciparum. The data set is described as follows: Antiplasmodial activity against DHA-resistant and sorbitol synchronized ring stage forms of Plasmodium falciparum Cam3.II^R539T expressing K13 mutant assessed as reduction in parasitemia incubated for 3 hrs by pulse exposure based Syto-61 staining dye based flow cytometry analysis. It counts as functional. The following applies: read-out: LD50 (the source's name). The method, boiled down: (§1)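 Tightly synchronized early-ring parasites (1-3 h post-invasion) exposed to compound for 3 h, then viability assessed in the next cycle. Cells stained with 2 µM Syto-61 and parasitemia read by flow cytometry, normalized to untreated and kill controls (2 µM DHA, 48-72 h). Mean ± SEM of three independent experiments.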
On the technique in general: A flow cytometer gives signals particle by particle.

The target of data set [3] is T1, Proteasome subunit beta type-10 (Homo sapiens, UniProt P40306).
T1 sequence (P40306 whole entry): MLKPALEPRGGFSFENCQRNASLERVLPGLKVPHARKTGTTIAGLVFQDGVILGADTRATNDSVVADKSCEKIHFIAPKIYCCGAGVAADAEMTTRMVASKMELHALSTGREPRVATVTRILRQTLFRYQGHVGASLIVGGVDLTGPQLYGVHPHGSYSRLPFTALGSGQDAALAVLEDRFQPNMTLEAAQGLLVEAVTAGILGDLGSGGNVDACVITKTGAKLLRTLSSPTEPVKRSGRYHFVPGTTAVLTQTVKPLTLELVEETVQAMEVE
The data set is described as follows: Inhibition of human 20S immunoproteasome beta 2 subunit trypsin-like activity using fluorogenic peptide Ac-WLR-AMC as substrate in presence of PA28alpha incubated for 1 to 2 hrs by fluorescence microplate reader assay.

In data set [4] the test system is Plasmodium falciparum. The data set is described as follows: Antiplasmodial activity against sorbitol synchronized ring stage Plasmodium falciparum 3D7 assessed as reduction in parasitemia incubated for 72 hrs by Syto-61 staining dye based flow cytometry analysis. As to conditions: read-out: LD50 (the source's name). The class given is functional. The method, boiled down: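 Sorbitol-treated ring-stage parasites in O+ human erythrocytes were incubated with compound for 72 h, and viability was read in the second cycle. Read-out was Syto-61 (2 µM) flow cytometry of parasitemia, normalized to untreated and 2 µM DHA-killed controls. Mean ± SEM of three independent experiments.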

Data set [5] is described as follows: Inhibition of Plasmodium falciparum 20S proteasome beta 5 subunit chymotrypsin-like activity using fluorogenic peptide Ac-WLA-AMC as substrate in presence of PA28alpha incubated for 1 to 2 hrs by fluorescence microplate reader assay.
Data set [6] deals with T2, Proteasome subunit beta type-8 (Homo sapiens, UniProt P28062).
T2 sequence (P28062 whole entry): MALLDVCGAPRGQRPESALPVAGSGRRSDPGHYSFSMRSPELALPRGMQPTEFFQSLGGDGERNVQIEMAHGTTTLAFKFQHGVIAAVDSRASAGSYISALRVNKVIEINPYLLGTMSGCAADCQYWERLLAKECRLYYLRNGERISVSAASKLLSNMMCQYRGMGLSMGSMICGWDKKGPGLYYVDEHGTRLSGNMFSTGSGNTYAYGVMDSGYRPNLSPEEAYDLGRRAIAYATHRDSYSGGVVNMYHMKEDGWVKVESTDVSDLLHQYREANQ
The data set is described as follows: Inhibition of human 20S immunoproteasome beta 5 subunit chymotrypsin-like activity using fluorogenic peptide Ac-WLA-AMC as substrate in presence of PA28alpha incubated for 1 to 2 hrs by fluorescence microplate reader assay.

Data set [7] can be described thus: Inhibition of Plasmodium falciparum 20S proteasome beta 1 subunit caspase-like activity using fluorogenic peptide Ac-nLPnLD-AMC as substrate in presence of PA28alpha incubated for 1 to 2 hrs by fluorescence microplate reader assay.
Data set [8] addresses T3, Proteasome Macropain subunit MB1 (Homo sapiens, UniProt P28074).
T3 sequence (P28074 whole entry): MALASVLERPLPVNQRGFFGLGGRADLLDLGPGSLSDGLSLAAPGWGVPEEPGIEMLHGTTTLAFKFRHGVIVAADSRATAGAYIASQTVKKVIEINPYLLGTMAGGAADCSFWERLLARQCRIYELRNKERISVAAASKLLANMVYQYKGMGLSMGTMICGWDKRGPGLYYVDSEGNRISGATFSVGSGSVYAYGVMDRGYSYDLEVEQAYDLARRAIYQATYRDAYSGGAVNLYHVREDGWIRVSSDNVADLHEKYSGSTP
The data set is described as follows: Inhibition of human 20S constitutive proteasome beta 5 subunit chymotrypsin-like activity using fluorogenic peptide Ac-WLA-AMC as substrate in presence of PA28alpha incubated for 1 to 2 hrs by fluorescence microplate reader assay.

The target of data set [9] is T4, Proteasome subunit beta type-8 (Homo sapiens) (UniProt P28062).
T4 sequence (whole entry): T2 sequence (P28062 whole entry)
The data set is described as follows: Inhibition of human 20S immunoproteasome beta 5 subunit assessed as inhibition of BMV037 probe labeling at 1 to 10 uM incubated for 1 hr by SDS-PAGE analysis. The following applies: dose 1-10 µM. The method, boiled down: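 Purified human immuno-20S (20 nM) was incubated with compound at 37°C for 1 h, then labelled with 10 µM BMV037 at 37°C for 2 h. Samples were run on 4-12% Bis-Tris gel with MES buffer, and active subunits were visualised by Cy5 fluorescence.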

Data set [10] in a line: Inhibition of Plasmodium falciparum 20S proteasome beta 2 subunit trypsin-like activity using fluorogenic peptide Ac-WLR-AMC as substrate in presence of PA28alpha incubated for 1 to 2 hrs by fluorescence microplate reader assay.
Data set [11] deals with Plasmodium falciparum. The data set is described as follows: Antiplasmodial activity against DHA-sensitive and sorbitol synchronized ring stage forms of Plasmodium falciparum Cam3.II^rev expressing K13 wild-type genotype assessed as reduction in parasitemia incubated for 3 hrs by pulse exposure based Syto-61 staining dye based flow cytometry analysis. The class given is functional. The following applies: read-out: LD50 (the source's name). The method, boiled down:
as §1

The target in data set [12] is T5, Proteasome subunit beta type-9 (Homo sapiens, UniProt P28065).
T5 sequence (P28065 whole entry): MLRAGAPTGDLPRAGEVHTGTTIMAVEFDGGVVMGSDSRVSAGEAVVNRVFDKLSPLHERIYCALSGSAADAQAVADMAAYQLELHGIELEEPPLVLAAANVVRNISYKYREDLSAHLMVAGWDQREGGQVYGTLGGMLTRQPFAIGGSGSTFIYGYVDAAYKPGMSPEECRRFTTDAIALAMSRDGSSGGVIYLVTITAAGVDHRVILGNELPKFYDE
The data set is described as follows: Inhibition of human 20S immunoproteasome beta 1 subunit caspase-like activity using fluorogenic peptide Ac-nLPnLD-AMC as substrate in presence of PA28alpha incubated for 1 to 2 hrs by fluorescence microplate reader assay.

Data set [13] concerns Plasmodium falciparum 3D7. The data set is described as follows: Inhibition of 20S proteasome beta 5 subunit in bortezomib-resistant Plasmodium falciparum 3D7 assessed as inhibition of BMV037 probe labeling at 1 to 10 uM incubated for 1 hr by SDS-PAGE analysis. As to conditions: dose 1-10 µM.
The target of data set [14] is T6, Proteasome subunit beta type-6 (Homo sapiens, UniProt P28072).
T6 sequence (P28072 whole entry): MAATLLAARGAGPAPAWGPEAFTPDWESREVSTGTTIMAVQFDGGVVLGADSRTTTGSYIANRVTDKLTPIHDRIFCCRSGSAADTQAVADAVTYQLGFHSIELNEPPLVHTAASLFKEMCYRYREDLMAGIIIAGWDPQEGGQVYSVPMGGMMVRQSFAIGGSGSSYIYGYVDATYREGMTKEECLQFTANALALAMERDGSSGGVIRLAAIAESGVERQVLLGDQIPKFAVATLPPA
The data set is described as follows: Inhibition of human 20S constitutive proteasome beta 1 subunit caspase-like activity using fluorogenic peptide Ac-nLPnLD-AMC as substrate in presence of PA28alpha incubated for 1 to 2 hrs by fluorescence microplate reader assay.

On to `CC(C)C[C@H](NC(=O)[C@H](Cc1ccccc1)NC(=O)Cc1ccc(O)cc1)B(O)O`, for which, in data set [1], the selectivity ratio was 0.7. The values for the LC50 in the data set on Plasmodium falciparum [2], in the data set with Plasmodium falciparum [4] and in the data set with Plasmodium falciparum [11] were 160 nM, 61 nM and 180 nM, respectively. The IC50 was 300 nM in [3]; 10 nM in data set [5]; 1.3 nM in [6]; 600 nM in data set [7]; 1.4 nM in data set [8]; 60 nM in [10]. The IC50 in [12] is 5 nM; in [14], 52 nM. In data set [9], the inhibition entry is “Active”. The inhibition result in data set [13] was “inactive”.

As to `Cc1ccc(S(=O)(=O)N[C@@H](CC(=O)NCC(C)(C)C)C(=O)N[C@@H](Cc2ccccc2)C(=O)N[C@@H](CC(C)C)B(O)O)cc1`, the selectivity ratio in [1] stood at 4. In addition, the figures for the LC50 in the data set with Plasmodium falciparum [2], with Plasmodium falciparum [4] and in the data set with Plasmodium falciparum [11] were 190 nM, 65 nM and 210 nM, respectively. The half-maximal inhibitory concentration (IC50) in [3] came to 130 nM; in data set [5] it was 16 nM; in [6], 5 nM; in data set [7], 1780 nM; in data set [8], 9 nM; in data set [10], 70 nM. Moreover, the results for the IC50 in [12] and in [14] were 29 nM and 1600 nM, respectively. In addition, the inhibition entry in data set [9] and in data set [13] was “Active” each time.

Regarding `CC(=O)N1CCC[C@@H]1C(=O)N[C@@H](C)C(=O)N[C@@H](Cc1ccccc1)B(O)O`, the selectivity ratio in data set [1] was determined as 56. The LC50 with Plasmodium falciparum [2] is 820 nM; in the data set with Plasmodium falciparum [4], 120 nM; with Plasmodium falciparum [11] it was 900 nM. Moreover, the IC50 in [3] was above 10000 nM; in [5], 1500 nM; in data set [6] it was 28 nM; in [7] it was 3190 nM; in data set [8], 220 nM; in data set [10], above 10000 nM. The results for the IC50 in data set [12] and in data set [14] were 8 nM and 3400 nM, respectively. Besides, the inhibition result in data set [9] and in data set [13] was “Active” in each case.

Values taken from ChEMBL document CHEMBL4680111, “Target Validation and Identification of Novel Boronate Inhibitors of the Plasmodium falciparum Proteasome” (J Med Chem, 2018).
